From ChEMBL document CHEMBL1158399, “Synthesis, biological evaluation and molecular modeling of oxoisoaporphine and oxoaporphine derivatives as new dual inhibitors of acetylcholinesterase/butyrylcholinesterase” (Eur J Med Chem, 2009) come the findings set out here.

Test [1] has as its target T1, Acetylcholinesterase (Electrophorus electricus, UniProt O42275). Nature of the test: Inhibition of electric eel AChE by Ellman's method.
A further test concerns the target Cholinesterase (Equus caballus, UniProt P81908). Description: Inhibition of equine serum BuChE by Ellman's method. Summed up:
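Modified Ellman assay with equine serum BuChE (enzyme stock 2.0 units/mL), run the same way as the AChE assay. Phosphate buffer pH 8.0 with DTNB (0.01 M stock). Inhibitor incubated 15 min with enzyme, buffer and DTNB before substrate was added. Absorbance rise at 412 nm read over 1 min at 37 °C. IC50 given as mean ± SEM of three experiments.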
(Ellman's reagent forms a yellow product with free thiols.)

The nature of test [2]: Selectivity ratio of IC50 for equine serum BuChE to IC50 for electric eel AChE. Put shortly:
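Modified Ellman assays with electric eel AChE and equine serum BuChE (enzyme stocks 2.0 units/mL). AChE substrate was acetylthiocholine chloride (0.01 M stock), in phosphate buffer pH 8.0 with DTNB (0.01 M stock), after 15 min inhibitor preincubation. A412 read over 1 min at 37 °C. IC50s are means ± SEM of three experiments; ratio = IC50(BuChE)/IC50(AChE).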

Test [3] addresses T1, Acetylcholinesterase. Description: Inhibition of electric eel AChE by LB plot.

The structures appear in SMILES notation. Where only a bound is given, the exact number is not on record here.

What is called IC50 is the point on the concentration scale where inhibition reaches its midpoint. Low values mean greater potency, high ones weaker potency. A word on the Ki: it is a dissociation constant, usually derived from enzyme kinetics or from competition with a known ligand. A high value points to a looser hold on the target.

T1 sequence (O42275 whole entry): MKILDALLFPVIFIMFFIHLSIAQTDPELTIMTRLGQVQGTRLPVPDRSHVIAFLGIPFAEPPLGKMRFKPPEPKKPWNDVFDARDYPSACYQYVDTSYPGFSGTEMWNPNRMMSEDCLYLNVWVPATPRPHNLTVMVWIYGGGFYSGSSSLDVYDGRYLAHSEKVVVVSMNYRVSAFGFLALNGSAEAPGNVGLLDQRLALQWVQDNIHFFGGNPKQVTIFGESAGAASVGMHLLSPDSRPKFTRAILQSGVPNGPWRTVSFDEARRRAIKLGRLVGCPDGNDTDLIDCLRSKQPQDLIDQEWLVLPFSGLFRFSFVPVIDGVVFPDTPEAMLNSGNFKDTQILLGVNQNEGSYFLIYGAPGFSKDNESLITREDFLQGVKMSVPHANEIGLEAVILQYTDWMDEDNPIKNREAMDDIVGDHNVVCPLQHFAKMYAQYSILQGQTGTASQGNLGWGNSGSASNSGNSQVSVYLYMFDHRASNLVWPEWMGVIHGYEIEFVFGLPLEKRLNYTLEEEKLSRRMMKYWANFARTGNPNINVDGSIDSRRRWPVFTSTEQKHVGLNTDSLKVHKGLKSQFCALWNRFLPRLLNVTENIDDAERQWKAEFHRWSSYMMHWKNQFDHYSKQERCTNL
Sequence of Cholinesterase (P81908 whole entry): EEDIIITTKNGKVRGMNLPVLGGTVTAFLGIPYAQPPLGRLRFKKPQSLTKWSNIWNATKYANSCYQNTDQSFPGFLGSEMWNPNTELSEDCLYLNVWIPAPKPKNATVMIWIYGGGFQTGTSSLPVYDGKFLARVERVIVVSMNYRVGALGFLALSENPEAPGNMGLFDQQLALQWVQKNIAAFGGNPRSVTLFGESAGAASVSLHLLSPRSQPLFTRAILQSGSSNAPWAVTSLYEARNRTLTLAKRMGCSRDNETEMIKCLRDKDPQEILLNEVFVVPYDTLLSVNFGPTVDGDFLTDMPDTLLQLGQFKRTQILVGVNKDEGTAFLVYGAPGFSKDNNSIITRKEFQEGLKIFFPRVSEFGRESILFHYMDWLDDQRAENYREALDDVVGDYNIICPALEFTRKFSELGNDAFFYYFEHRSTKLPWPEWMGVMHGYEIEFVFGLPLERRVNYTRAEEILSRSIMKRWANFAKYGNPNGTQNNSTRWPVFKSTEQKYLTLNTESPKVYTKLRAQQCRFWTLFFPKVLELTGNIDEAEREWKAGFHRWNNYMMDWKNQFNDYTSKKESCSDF

Regarding `C[N+]1(CCCNC(=O)c2cnc3c4c(cccc24)-c2ccccc2C3=O)CCOCC1`, the IC50 against Acetylcholinesterase [1] came to 1.05 µM; against Cholinesterase it was 4.75 µM. Besides, the Ratio IC50 in test [2] stood at 4.
For `C[N+]1(CCNC(=O)c2cnc3c4c(cccc24)-c2ccccc2C3=O)CCOCC1`, the IC50 against Acetylcholinesterase [1] stood at 1.24 µM; at Cholinesterase, 11.7 µM. Also, the Ratio IC50 in test [2] came out at 9.
In the case of `O=C1c2ccccc2-c2cccc3ccnc1c23`, the IC50 at Acetylcholinesterase [1] came out at 10.6 µM; against Cholinesterase it was 4.01 µM. Further, the Ratio IC50 in test [2] amounted to 0.4. Further, the affinity at Acetylcholinesterase [3] corresponds to a Ki of 14.6 µM.
`O=C(NCCCO)c1cnc2c3c(cccc13)-c1ccccc1C2=O`: the IC50 against Acetylcholinesterase [1] was 12.2 µM; at Cholinesterase it was 53.3 µM. Further, in test [2], the Ratio IC50 turned out to be 4.
With `C[N+](C)(C)CCNC(=O)c1cnc2c3c(cccc13)-c1ccccc1C2=O`, the results for the 50% inhibitory concentration (IC50) against Acetylcholinesterase [1] and against Cholinesterase were 3.32 µM and 5.03 µM, respectively. In addition, the Ratio IC50 in test [2] was found to be 1.
With `C[N+](C)(C)CCCNC(=O)c1cnc2c3c(cccc13)-c1ccccc1C2=O`, the 50% inhibitory concentration (IC50) was 3.16 µM on Acetylcholinesterase [1] and 2.71 µM at Cholinesterase. In addition, the Ratio IC50 in test [2] amounted to 1.
Regarding `Nc1ccc2c(c1)C(=O)c1cccc3ccnc-2c13`, the IC50 against Cholinesterase was more than 100 µM. The Ki at Acetylcholinesterase [3] was 3.86 µM.
Take `CC[N+](C)(CC)CCCNC(=O)c1cnc2c3c(cccc13)-c1ccccc1C2=O`: the concentration for half-maximal inhibition (IC50) is 0.65 µM on Acetylcholinesterase [1] and 9.72 µM at Cholinesterase. Further, in test [2], the Ratio IC50 came to 15.
`C[N+]1(CCC(=O)Nc2ccc3c(c2)C(=O)c2cccc4ccnc-3c24)CCCCC1`: the concentration for half-maximal inhibition (IC50) was found to be 0.00048 µM against Acetylcholinesterase [1] and 0.6 µM against Cholinesterase. The Ratio IC50 in test [2] turned out to be 1250. On Acetylcholinesterase [3], this compound displayed an inhibition constant (Ki) of 0.00031 µM.
Consider `CC[N+](C)(CC)CCNC(=O)c1cnc2c3c(cccc13)-c1ccccc1C2=O`, for which the half-maximal inhibitory concentration (IC50) turned out to be 1.71 µM on Acetylcholinesterase [1] and 8.14 µM on Cholinesterase. In addition, in test [2], the Ratio IC50 was determined as 5.
The corresponding values for `CC[N+](C)(CC)CCC(=O)Nc1ccc2c(c1)C(=O)c1cccc3ccnc-2c13` are 0.00262 µM, 5.19 µM and 1980.
As to `C[N+]1(CCCNC(=O)c2cnc3c4c(cccc24)-c2ccccc2C3=O)CCCCC1`, the half-inhibitory concentration (IC50) amounted to 0.11 µM against Acetylcholinesterase [1] and 6.24 µM against Cholinesterase. Besides, the Ratio IC50 in test [2] was found to be 57. The Ki at Acetylcholinesterase [3] came to 0.11 µM.
Turning to `O=C(NCCO)c1cnc2c3c(cccc13)-c1ccccc1C2=O`, the 50% inhibitory concentration (IC50) was 18 µM against Acetylcholinesterase [1] and 68.7 µM against Cholinesterase. In addition, in test [2], the Ratio IC50 came to 4.
`C[N+](C)(C)CCC(=O)Nc1ccc2c(c1)C(=O)c1cccc3ccnc-2c13` yielded an IC50 against Cholinesterase of 2.82 µM. For the same compound, the Ratio IC50 in test [2] is 590.
Regarding `C[N+]1(CCNC(=O)c2cnc3c4c(cccc24)-c2ccccc2C3=O)CCCCC1`, the 50% inhibitory concentration (IC50) against Acetylcholinesterase [1] is 0.35 µM; at Cholinesterase, 6.76 µM. In addition, the Ratio IC50 in test [2] was 16.
